# Data as given in ChEMBL document CHEMBL1123831, “17-Heteroaroyl esters of corticosteroids. 2. 11 beta-Hydroxy series” (1987).
# Assays:
# Mus musculus [1] = species: Mus musculus; test: Anti-inflammatory potency was measured in mice at 5 hours by modification of the Tonelli croton oil ear assay; format: functional
# Method in brief: (§1)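 Topical dosing in mice. Compounds at 10^-4% to 10^-6% (w/v) were dissolved in 0.6–0.7% croton oil, in a vehicle of pyridine/water/diethyl ether 20:5:74 (v/v). 10 µL was applied to the inner aspect of both pinnae daily for 5 days. Animals were killed 5 h after the last dose, and 6-mm ear punch biopsies were weighed. Potency was calculated relative to betamethasone 17-valerate from the mean left-plus-right ear punch weights.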
# Mus musculus [2] = species: Mus musculus; test: Anti-inflammatory potency was measured in mice by modification of the croton oil ear assay; parameters: reference not given here
# Mus musculus [3] = species: Mus musculus; test: Anti-inflammatory potency was measured in mice at 5 hours by modification of the croton oil ear assay; format: functional; method in brief: as §1
SMILES,Potency (Mus musculus [1]),Potency (Mus musculus [2]),Potency (Mus musculus [3])
CC(=O)OCC(=O)[C@@]1(OC(=O)c2ccco2)[C@H](C)CC2C3CCC4=CC(=O)C=CC4(C)[C@@]3(F)C(O)CC21C (stereo partly drawn),1.7,2.2,
C[C@H]1CC2C3CCC4=CC(=O)C=CC4(C)[C@@]3(F)C(O)CC2(C)[C@@]1(OC(=O)c1ccco1)C(=O)CCl (stereo partly drawn),0.6,0.9,
CC(=O)OCC(=O)[C@@]1(OC(=O)c2ccco2)[C@H](C)CC2C3C[C@H](F)C4=CC(=O)C=CC4(C)C3C(O)CC21C (stereo partly drawn),2.7,2.1,
C=C1CC2C3CCC4=CC(=O)C=CC4(C)[C@@]3(F)C(O)CC2(C)[C@@]1(OC(=O)c1ccco1)C(=O)COC(C)=O (stereo partly drawn),0.5,1.1,
CCCC(=O)OCC(=O)[C@@]1(OC(=O)c2ccco2)[C@H](C)CC2C3CCC4=CC(=O)C=CC4(C)[C@@]3(F)C(O)CC21C (stereo partly drawn),1.1,,
COCC(=O)OCC(=O)[C@@]1(OC(=O)c2ccco2)[C@H](C)CC2C3CCC4=CC(=O)C=CC4(C)[C@@]3(Cl)C(O)CC21C (stereo partly drawn),,4.3,
C=C1CC2C3CCC4=CC(=O)C=CC4(C)C3(Cl)C(O)CC2(C)[C@@]1(OC(=O)c1ccco1)C(=O)COC(C)=O (stereo partly drawn),2.3,,2.2
C[C@@H]1C[C@H]2[C@@H]3CCC4=CC(=O)C=C[C@]4(C)[C@@]3(Cl)[C@@H](O)C[C@]2(C)[C@@]1(OC(=O)c1ccco1)C(=O)CF,1.4,4.4,
C[C@@H]1CC2C3CCC4=CC(=O)C=CC4(C)[C@@]3(F)C(O)CC2(C)[C@@]1(OC(=O)c1ccco1)C(=O)CCl (stereo partly drawn),1.6,2.3,
C[C@@H]1CC2C3CCC4=CC(=O)C=CC4(C)[C@@]3(F)C(O)CC2(C)[C@@]1(OC(=O)c1ccoc1)C(=O)CCl (stereo partly drawn),1,1.2,
C[C@@H]1CC2C3C[C@H](F)C4=CC(=O)C=CC4(C)[C@@]3(Cl)C(O)CC2(C)[C@@]1(OC(=O)c1ccco1)C(=O)CCl (stereo partly drawn),1.1,5.1,
CCCCC(=O)O[C@]1(C(=O)CO)[C@@H](C)C[C@H]2[C@@H]3CCC4=CC(=O)C=C[C@]4(C)[C@@]3(F)[C@@H](O)C[C@@]21C [BETAMETHASONE VALERATE],1,1,
CCC(=O)OCC(=O)[C@@]1(OC(=O)c2ccco2)[C@H](C)CC2C3CCC4=CC(=O)C=CC4(C)C3C(O)CC21C (stereo partly drawn),1.1,1.5,
C[C@@H]1CC2C3CCC4=CC(=O)C=CC4(C)[C@@]3(Cl)C(O)CC2(C)[C@@]1(OC(=O)c1ccco1)C(=O)CCl (stereo partly drawn),1,6.1,
CC(=O)OCC(=O)[C@@]1(OC(=O)c2ccco2)CCC2C3CCC4=CC(=O)C=CC4(C)C3C(O)CC21C (stereo partly drawn),1.3,0.9,
CCC(=O)OCC(=O)[C@@]1(OC(=O)c2ccco2)[C@H](C)CC2C3CCC4=CC(=O)C=CC4(C)[C@@]3(F)C(O)CC21C (stereo partly drawn),2.1,6.8,
CC(=O)OCC(=O)[C@@]1(OC(=O)c2ccoc2)[C@H](C)CC2C3CCC4=CC(=O)C=CC4(C)[C@@]3(F)C(O)CC21C (stereo partly drawn),2.9,3.2,
C[C@@H]1CC2C3CCC4=CC(=O)C=CC4(C)[C@@]3(Cl)C(O)CC2(C)[C@@]1(OC(=O)c1cccs1)C(=O)CCl (stereo partly drawn),1.2,4.5,
COCC(=O)OCC(=O)[C@@]1(OC(=O)c2ccco2)[C@H](C)CC2C3CCC4=CC(=O)C=CC4(C)[C@@]3(F)C(O)CC21C (stereo partly drawn),0.8,3.2,
CC(=O)OCC(=O)[C@@]1(OC(=O)c2cccs2)[C@H](C)CC2C3CCC4=CC(=O)C=CC4(C)[C@@]3(F)C(O)CC21C (stereo partly drawn),1.6,2.9,
CC(=O)OCC(=O)[C@@]1(OC(=O)c2ccc(C)s2)[C@H](C)CC2C3CCC4=CC(=O)C=CC4(C)[C@@]3(F)C(O)CC21C (stereo partly drawn),2.4,1.7,
C[C@H]1CC2C3CCC4=CC(=O)C=CC4(C)[C@@]3(F)C(O)CC2(C)[C@@]1(OC(=O)c1cccs1)C(=O)CCl (stereo partly drawn),1.3,2.6,
C=C1CC2C3CCC4=CC(=O)C=CC4(C)C3C(O)CC2(C)[C@@]1(OC(=O)c1ccco1)C(=O)COC(C)=O (stereo partly drawn),2.7,1.2,
CC(=O)OCC(=O)[C@@]1(OC(=O)c2ccco2)[C@H](C)CC2C3CCC4=CC(=O)C=CC4(C)[C@@]3(Cl)C(O)CC21C (stereo partly drawn),1.7,4.4,
CC(=O)OCC(=O)[C@@]1(OC(=O)c2ccco2)[C@@H](C)CC2C3CCC4=CC(=O)C=CC4(C)[C@@]3(F)C(O)CC21C (stereo partly drawn),0.5,0.2,
